The source of these data is the RNAGym collection of RNA variant scans (doi:10.1038/s41586-018-0170-7).

First the molecules themselves.
B1: tRNA (parent)
chain: GUUCCGUUGGCGUAAUGGUAACGCGUCUCCCUCCUAAGGAGAAGACUGCGGGUUCGAGUCCCGUACGGAACG

The series covers variants of B1. Briefly: yeast fitness, log relative to wild type (ln ratio); higher = fitter; tRNA-Arg(CCU), competitive growth, 37 C, 1 M NaCl. An outline of the steps: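 In BY4742 missing the chromosomal gene, a combinatorial tRNA-Arg(CCU) variant library was maintained on a HIS3 centromeric plasmid. Selection ran ~6.5 generations (~26.5 h) in SC-HIS 1M NaCl at 37 °C, following 4 generations in SC-HIS at 30 °C, with three outputs per input and variant counts by 125 bp paired-end Illumina sequencing. Fitness is the natural log of a genotype's generations relative to the wild type's, with generations taken as inverse-variance-weighted, OD-scaled log2 output/input frequency.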
As to G1A G6U C46U A69G A70U, the “yeast fitness (ln)” value is -0.0951.

Take G1A G6U C46U A69G A70G: the “yeast fitness (ln)” value is -0.203.

G1A U2C C66U A70G C71U: the “yeast fitness (ln)” value is 0.00307.

Turning to G1A U2C A43C C46U A70G C71U, the “yeast fitness (ln)” value was -0.00628.

For the variant G1A U2C G6A A43C C46U, the “yeast fitness (ln)” value came out at 0.0217.

For the variant G1A U2C A43C C46U C66A A69G A70G C71U, the “yeast fitness (ln)” value was -0.0434.

As for G1A U2C C66A A70U C71U, the “yeast fitness (ln)” value was -0.0883.

For the variant G1A G6U C27U C66U A70U C71U, the “yeast fitness (ln)” value is -0.461.

As for G1A U2C C27U A43C C46U C71U, the “yeast fitness (ln)” value is -0.178.

For G1A G6U C27U C46U A70U C71U, the “yeast fitness (ln)” value is -0.278.

For G1A U2C C27U A43C A69G A70G C71U, the “yeast fitness (ln)” value is -0.0597.

In the case of G1A U2C C66U A70U C71U, the “yeast fitness (ln)” value was -0.106.

Consider G1A U2C C27U A70U C71U, for which the “yeast fitness (ln)” value was -0.288.

G1A G6U C27U A43C C66A A70G: the “yeast fitness (ln)” value was -0.33.

With G1A G6U C27U A43C C66A A70U, the “yeast fitness (ln)” value is -0.264.

G1A G6U C27U C46U C66U A70G: the “yeast fitness (ln)” value is -0.234.

For G1A G6U C27U C46U C66U A70U, the “yeast fitness (ln)” value was -0.29.

In the case of G1A G6U C27U C46U C66A A69G C71U, the “yeast fitness (ln)” value was -0.187.

For G1A G6U C27U A43C C71U, the “yeast fitness (ln)” value was -0.352.

Turning to G1A G6U C46U C66U A69G C71U, the “yeast fitness (ln)” value is -0.814.

As to G1A U2C C27U C46U A70U C71U, the “yeast fitness (ln)” value was -0.155.

As to G1A U2C C27U A43C A69G A70U C71U, the “yeast fitness (ln)” value was -0.345.

For G1A U2C C27U A43C C46U A69G A70G, the “yeast fitness (ln)” value is -0.178.

As to G1A U2C C27U A43C C46U A69G A70U, the “yeast fitness (ln)” value was -0.0492.

Regarding G1A U2C A43C C46U C66U A69G A70G, the “yeast fitness (ln)” value was -0.0919.

With G1A U2C A43C C46U C66U A69G A70U, the “yeast fitness (ln)” value was -0.195.

Take G1A U2C C27U A69G A70G: the “yeast fitness (ln)” value was -0.209.

As to G1A U2C C27U A69G A70U, the “yeast fitness (ln)” value is -0.0698.

In the case of G1A U2C C27U A43C, the “yeast fitness (ln)” value was -0.0395.

Turning to G1A U2C C27U A69G C71U, the “yeast fitness (ln)” value was -0.131.

On to G1A U2C A43C A70U C71U, for which the “yeast fitness (ln)” value is -0.278.

Turning to G1A G6U C27U C66A A70U, the “yeast fitness (ln)” value was -0.407.

For G1A G6U C27U C66A A70G, the “yeast fitness (ln)” value is -0.228.

On to G1A G6U C27U C66U A69G A70G C71U, for which the “yeast fitness (ln)” value was -0.386.

On to G1A G6U C46U A70G C71U, for which the “yeast fitness (ln)” value was -0.227.

As for G1A G6U C27U A69G A70U C71U, the “yeast fitness (ln)” value is -0.505.

Consider G1A U2C C27U A43C C66A A70U C71U, for which the “yeast fitness (ln)” value was -0.331.

As to G1A U2C C27U C66U C71U, the “yeast fitness (ln)” value is -0.33.

G1A G6U C46U C66A A69G A70U: the “yeast fitness (ln)” value is -0.106.

G1A G6U C46U C66A A69G A70G: the “yeast fitness (ln)” value is -0.158.

Turning to G1A G6U C66U A69G A70U C71U, the “yeast fitness (ln)” value was -0.525.

Regarding G1A U2C A43C C46U C66U A70G C71U, the “yeast fitness (ln)” value is -0.0729.

Turning to G1A U2C A70G, the “yeast fitness (ln)” value was -0.0111.

Regarding G1A U2C A70U, the “yeast fitness (ln)” value was -0.096.

For the variant G1A U2C G6A, the “yeast fitness (ln)” value stood at 0.00615.

For G1A U2C C27U C66U A69G A70U C71U, the “yeast fitness (ln)” value was -0.54.

Take G1A G6U C66U A69G A70U: the “yeast fitness (ln)” value is -0.284.

Turning to G1A G6U C66U A69G A70G, the “yeast fitness (ln)” value was -0.288.

On to G1A G6U C27U A70G, for which the “yeast fitness (ln)” value is -0.277.

For the variant G1A G6U C27U A70U, the “yeast fitness (ln)” value is -0.232.

With G1A U2C C27U A70U, the “yeast fitness (ln)” value was -0.0826.

On to G1A U2C C27U A70G, for which the “yeast fitness (ln)” value is -0.0624.

In the case of G1A G6U C27U A43C C46U C66U A69G C71U, the “yeast fitness (ln)” value is -0.423.

On to G1A U2C C27U C46U C66U, for which the “yeast fitness (ln)” value is -0.144.

As for G1A U2C A43C C46U A69G A70G C71U, the “yeast fitness (ln)” value is -0.00408.

Consider G1A U2C C27U C46U C66U A70U, for which the “yeast fitness (ln)” value was -0.0209.

Regarding G1A U2C C27U C46U C66U A70G, the “yeast fitness (ln)” value is -0.242.

For G1A G6U C27U A70U C71U, the “yeast fitness (ln)” value is -0.335.

Take G1A G6U C27U C46U C66U C71U: the “yeast fitness (ln)” value was -0.297.

Consider G1A G6U C27U C46U C66U A70U C71U, for which the “yeast fitness (ln)” value is -0.438.

Consider G1A U2C A43C A70G, for which the “yeast fitness (ln)” value is -0.0553.

In the case of G1A U2C A43C A70U, the “yeast fitness (ln)” value was -0.108.

On to G1A G6U C27U C46U C71U, for which the “yeast fitness (ln)” value was -0.239.

Consider G1A G6U C46U C66U A69G A70G, for which the “yeast fitness (ln)” value is -0.205.

Turning to G1A G6U C46U C66U A69G A70U, the “yeast fitness (ln)” value is -0.251.

For the variant G1A G6U C27U A70G C71U, the “yeast fitness (ln)” value is -0.352.

Regarding G1A G6U C27U A69G A70U, the “yeast fitness (ln)” value was -0.29.

For G1A G6U C27U A69G A70G, the “yeast fitness (ln)” value was -0.379.

Regarding G1A U2C C46U C66A A70U C71U, the “yeast fitness (ln)” value is -0.0833.

Consider G1A G6U C27U A43C C66A A69G A70G C71U, for which the “yeast fitness (ln)” value was -0.417.

Consider G1A U2C C66U A69G A70G C71U, for which the “yeast fitness (ln)” value is -0.055.

Regarding G1A G6U C66U A70U, the “yeast fitness (ln)” value is -0.154.

Take G1A G6U C66U A70G: the “yeast fitness (ln)” value was -0.199.

As to G1A G6U C46U C66U A70G C71U, the “yeast fitness (ln)” value was -0.277.

As to G1A G6U C27U A43C C46U C71U, the “yeast fitness (ln)” value was -0.212.

Turning to G1A U2C C27U A70G C71U, the “yeast fitness (ln)” value was -0.0348.

As for G1A U2C C46U C66U A70G C71U, the “yeast fitness (ln)” value is -0.01.

In the case of G1A U2C A43C C46U C71U, the “yeast fitness (ln)” value is -0.0678.

Take G1A U2C C46U C66U C71U: the “yeast fitness (ln)” value is -0.119.

On to G1A G6U C46U C66U C71U, for which the “yeast fitness (ln)” value was -0.057.

Consider G1A U2C A43C C66A A70G C71U, for which the “yeast fitness (ln)” value was -0.128.

Consider G1A U2C C46U C66U, for which the “yeast fitness (ln)” value was -0.00756.

In the case of G1A G6U C66U A69G C71U, the “yeast fitness (ln)” value was -0.312.

As to G1A U2C C27U A43C C46U C66A A69G A70G C71U, the “yeast fitness (ln)” value was -0.158.
